Measured values gathered from unrelated publications.
Compare with care: the assays were run in different laboratories.
ADRA1B: Alpha-1B adrenergic receptor (ADRA1B, Homo sapiens, UniProt P35368)
Mapk1: Mitogen-activated protein kinase 1 (Mapk1, Mus musculus, UniProt P63085)
PARP3: Protein mono-ADP-ribosyltransferase PARP3 (PARP3, Homo sapiens, UniProt Q9Y6F1)

SMILES	target	observed	mode	technique	cells	concentration	inhibition [%]
O=C(c1ccc(Cl)cc1)N(Cc1ccccc1)C1CCCCC1	ADRA1B	cell-free assay	–	–	–	10 µM	11.3
CCN(c1cc(C#CCN2CCOCC2)cc(C(=O)NCc2c(C)cc(C)[nH]c2=O)c1C)[C@H]1CC[C@H](N(C)CCOC)CC1	Histone-lysine N-methyltransferase NSD3 (NSD3, Homo sapiens, UniProt Q9BZ95)	enzyme activity	inhibitor	–	–	1 µM	16
Cc1ccc(Nc2nccc(N(C)c3ccc4c(C)n(C)nc4c3)n2)cc1S(N)(=O)=O	Mapk1	enzyme activity	inhibitor	–	–	10 µM	3
Oc1cccc(Nc2nc(-c3ccc(F)cc3F)cs2)c1	ADRA1B	cell-free assay	–	–	–	10 µM	16.4
CCN(CC)c1ccc(C2Nc3ccc(C(=O)c4ccccc4)cc3NC3=C2C(=O)CC(C)(C)C3)cc1 (centres unmarked)	ADRA1B	ligand displacement	–	radioligand	–	10 µM	-5
CC/C(=N\NC(=O)NCc1cccc(O)c1)c1ccc(O)c(C)c1O	cAMP-dependent protein kinase catalytic subunit gamma (PRKACG, Homo sapiens, UniProt P22612)	enzyme activity	inhibitor	–	–	0.1 µM	91
O=C1N=C(N2CCCCN2)S/C1=C\c1ccc(F)cc1O	Corticotropin-releasing factor receptor 1 (CRHR1, Homo sapiens, UniProt P34998)	ligand displacement	–	radioligand	–	10 µM	< 10
CN(C)C1CCN(CC#Cc2nn(C3CCCC3)c3nc(NCc4ccccc4)ncc23)C1 (centres unmarked)	Macrophage colony-stimulating factor 1 receptor (CSF1R, Homo sapiens, UniProt P07333)	enzyme activity	inhibitor	FRET	–	1 µM	82
Ic1cccc2cnccc12	PARP3	enzyme activity	inhibitor	–	–	10 µM	7
CCN(CC)CCNC(=O)c1c(C)[nH]c(/C=C2\C(=O)Nc3ccc(F)cc32)c1C	Mapk1	enzyme activity	inhibitor	–	–	10 µM	-14
N#Cc1cc(Cn2c(N3CCCC3)nc3ccccc32)ccc1F	ADRA1B	ligand displacement	–	–	–	10 µM	-7.54
O=C1CCNC(=O)c2cc(Cl)c(Cl)cc21	PARP3	enzyme activity	inhibitor	–	–	10 µM	85
CCN1CCN(Cc2ccc(NC(=O)c3ccc(C)c(Oc4ccnc5[nH]ccc45)c3)cc2C(F)(F)F)CC1	Microtubule-associated serine/threonine-protein kinase 4 (MAST4, Homo sapiens, UniProt O15021)	target engagement in cells	inhibitor	chemoproteomics	Huh-7	10 µM	-28.8
O=C1NCCCc2ccc(F)cc21	PARP3	enzyme activity	inhibitor	–	–	10 µM	63
Cn1cnc(Br)c1C1=CN(c2ncnc3[nH]cnc23)CCS1	Myosin-IIIa (MYO3A, Homo sapiens, UniProt Q8NEV4)	enzyme activity	inhibitor	radiometric	–	50 nM	19.3
CNC(=O)c1cc2c(Oc3ccc(NC(=O)C4(C(=O)Nc5ccc(F)cc5)CC4)cc3)ccnc2cc1OC	Hepatocyte growth factor receptor (MET, Homo sapiens, UniProt P08581)	enzyme activity	inhibitor	radiometric	–	1 µM	99
O=C1CCCc2ccc(F)cc2N1	PARP3	enzyme activity	inhibitor	–	–	10 µM	0
